This is a sample that favours compounds with a hit; in the whole collection about 0.27% have one here.
Bcl-W Bim block: inhibitors of Bim binding to Bcl-W, primary screen, biochemical, multiplexed, bead-based flow cytometry; Bim peptide-Bcl-W binding; inhibition, % at 10 µM; 0.02% of 190,000 active; Bcl-2-like protein 2 (Homo sapiens), Q92843;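 also: 0% = bound tracer without compound and 100% = peptide blocker; higher means less fluorescent Bim peptide bound to Bcl-W beads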
Target sequence (Q92843 whole entry, looked up): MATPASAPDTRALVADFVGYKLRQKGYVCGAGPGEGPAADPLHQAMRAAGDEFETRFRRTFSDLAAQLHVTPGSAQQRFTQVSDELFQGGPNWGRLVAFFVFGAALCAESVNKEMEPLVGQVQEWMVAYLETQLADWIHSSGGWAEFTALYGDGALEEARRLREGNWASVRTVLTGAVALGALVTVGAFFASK
Bfl-1 Bim block: inhibitors of Bim binding to Bfl-1, primary screen, biochemical, multiplexed, bead-based flow cytometry; inhibition, % at 10 µM; Bim-Bfl-1 binding inhibition; 0.12% of 190,000 active; AID 1008, 2008; Bcl-2-related protein A1 (Homo sapiens), Q16548;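 also: 0% = wells without compound plus tracer and 100% = blocker peptide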
Bim-Bcl-B: inhibitors of Bim-Bcl-B binding, primary screen, biochemical, multiplexed, human Bcl-2 family. Bcl-2-like protein 10 (Homo sapiens), Q9HD36. bead-based flow cytometry, Bim peptide-Bcl-B binding. inhibition, % at 10 µM. 0.073% of 190,000 active. AID 951, 2007;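 also: 0% = tracer peptide without compound and 100% = reference inhibitor peptide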
MDM2 E3 inh: MDM2-luciferase reporter signal enhancers, primary screen, MDM2 E3 ligase inhibitor project, cell-based, luminescence, 1536-well. AID 1230, 2008. signal enhancement, % at 5 µM. E3 ubiquitin-protein ligase Mdm2 (Homo sapiens), Q00987. cell-based MDM2 ubiquitination luciferase reporter, 2 h; 0 = plate control, 100 = twice control, blank-subtracted. 0.11% of 210,000 active;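 active = signal enhancement of 30% or more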;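 also: luminescence tracks abundance of the self-degrading MDM2-luciferase fusion protein; higher signal means inhibition of MDM2 E3 ligase activity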
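system = mammalian cells stably expressing self-ubiquitinating, self-degrading MDM2 E3–luciferase fusion | quantity = 2000 cells per well seeded | incubation = 4 h cell settling then 2 h compound exposure, 37 °C | signal = SteadyLite luminescence, 15 min reagent step | benchmarks = plate control and blank wells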
Bim-Bcl-2: inhibitors of Bim-Bcl-2 binding, primary screen, biochemical, multiplexed, human Bcl-2 family | Apoptosis regulator Bcl-2 (Homo sapiens), P10415 | Bead-based flow cytometry, Bim peptide-Bcl-2 binding | inhibition, % at 10 µM | 0.06% of 190,000 active; in the data active = inhibition above about 40%;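 also: 0% = no compound wells with probe peptide and 100% = reference peptide inhibitor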
Target sequence (P10415 whole entry, looked up): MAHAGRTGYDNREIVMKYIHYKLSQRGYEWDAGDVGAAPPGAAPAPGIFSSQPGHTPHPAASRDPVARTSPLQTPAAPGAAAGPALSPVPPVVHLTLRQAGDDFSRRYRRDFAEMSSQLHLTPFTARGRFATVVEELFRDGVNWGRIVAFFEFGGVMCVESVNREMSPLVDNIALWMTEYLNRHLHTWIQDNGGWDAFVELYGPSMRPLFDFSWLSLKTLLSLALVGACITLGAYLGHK
Bim-Bcl-XL: inhibitors of Bim-Bcl-XL binding, primary screen, biochemical, multiplexed, bead flow cytometry, human Bcl-XL; Bim peptide-Bcl-XL binding, fluorescence; AID 1007, 2008; Bcl-2-like protein 1 (Homo sapiens), Q07817; inhibition, % at 10 µM; 0.04% of 190,000 active
Target sequence (Q07817 whole entry, looked up): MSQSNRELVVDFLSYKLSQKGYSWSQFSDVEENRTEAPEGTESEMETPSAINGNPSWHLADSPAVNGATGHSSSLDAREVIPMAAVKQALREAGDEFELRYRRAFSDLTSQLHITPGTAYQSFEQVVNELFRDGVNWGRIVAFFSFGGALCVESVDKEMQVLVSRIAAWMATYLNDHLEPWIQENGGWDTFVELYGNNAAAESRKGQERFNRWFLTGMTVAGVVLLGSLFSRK
Bim-Bcl-XL DR: Bim-Bcl-XL interaction inhibitors, hit retest, confirmation, biochemical, dose response, multiplexed, HTS hits; shares compounds with Bfl-1 Bim block; bead-based flow cytometry, Bim-Bcl-XL binding; inhibition of binding at 100 µM; 40 tested, under 10 active; call rule not given here
* hit, by the source's call; . = no result shown. Rule as the data show it, unless noted: active = inhibition above about 40%.

SMILES | Bcl-W Bim block | Bfl-1 Bim block | Bim-Bcl-B | MDM2 E3 inh | Bim-Bcl-2 | Bim-Bcl-XL | others
Cc1ccsc1C1Nc2ccc3ncccc3c2C2=C1C(=O)CCC2 (configuration not stated) | -3.0 | -17.0 | -8.0 | 34.0* | -6.0 | -5.0
CN(C)CCNC(=O)C(=O)C1C(=O)Nc2ccccc21 (configuration not stated) | -6.0 | 52.0* | 70.0* | -4.3 | 78.0* | 0.0
CN=c1scc(-c2ccc(F)cc2)n1/N=C/c1ccc(O)c(O)c1 | 0.0 | 5.0 | 0.0 | -58.8 | 3.0 | -2.0
CCc1c(C)c(C#N)c2nc3ccccc3n2c1Cl | 0.0 | 0.0 | -2.0 | 43.9* | -7.0 | -4.0
CCN(CC)c1ccc(Nc2nc(N3CCOCC3)c3ccccc3n2)cc1 | 23.0 | 54.0* | -33.0 | -24.1 | 11.0 | -2.0
CC(=O)c1ccc2c(c1)C1C=CCC1C(c1ccncc1)N2 (configuration not stated) | 16.0 | 27.0 | 13.0 | -6.2 | 11.0 | 5.0
COc1cccc(/C=N/n2c(CO)nc3ccccc32)c1OC | 1.0 | -11.0 | -9.0 | -6.8 | -11.0 | 0.0
O=C1C(Cl)=C(N2CCN(c3ccccc3[N+](=O)[O-])CC2)C(=O)c2ccccc21 | 27.0 | 68.0* | -17.0 | 5.9 | 15.0 | 1.0 | Bim-Bcl-XL DR=4.35
CC(=O)N1CCCC(C(=O)c2ccc(Oc3ccccc3)cc2)C1 (configuration not stated) | 2.0 | -1.0 | -4.0 | -6.0 | -1.0 | 0.0
Cc1ccnc(NC(=S)NC(=O)/C=C/c2ccc(Cl)cc2)c1 | -9.0 | -9.0 | -12.0 | -6.2 | -2.0 | -12.0
COc1ccc(N2C(=O)C(Cl)=C(NC3C(=O)N(c4ccccc4)N(C)C3C)C2=O)cc1 (configuration not stated) | . | . | . | . | . | . | Bim-Bcl-XL DR=-3.92
CCOC(=O)c1oc2nc(CC(C)C)c3c(c2c1N)CCCC3 | . | . | . | -3.9 | . | .
Clc1ccccc1/C=N/NC1=Nc2cccc3cccc1c23 | -1.0 | -3.0 | -14.0 | 346.3* | -14.0 | -8.0
Cc1cc(C)n(-c2n[nH]c(C)c2[N+](=O)[O-])n1 | -3.0 | 3.0 | 0.0 | . | 0.0 | 1.0
COc1cc2[nH]c(=S)nc(NCCc3ccc(S(N)(=O)=O)cc3)c2cc1OC | 39.0 | 12.0 | 31.0 | -1.6 | 19.0 | 55.0*
O=C(Nc1ccc(-c2csnn2)cc1)C1CC1 | . | . | . | 82.8* | . | .
Cc1nnc(NCc2n[nH]c(=O)c3ccccc23)c2ccccc12 | 4.0 | 5.0 | 57.0* | 9.1 | 0.0 | 0.0
Cc1nc2ncccn2c1-c1csc(Nc2ccc(O)cc2)n1 | 35.0 | 19.0 | 33.0 | -16.9 | 13.0 | 62.0*
Cc1ccc(C)n1-c1ccc(N2CCOCC2)cc1 | 3.0 | 6.0 | 40.0* | -6.6 | 7.0 | 2.0
COCCN=c1scc(-c2cccs2)n1/N=C/c1ccc(O)c(O)c1O | 21.0 | 40.0* | 0.0 | -8.1 | 21.0 | 6.0
COc1ccc(NS(=O)(=O)c2ccc(/C=C/C(=O)O)cc2)cc1S(=O)(=O)N1CCOCC1 | . | . | . | 0.3 | . | .
O=C(Nc1ccc(Cl)cc1)c1ccc(-n2cccn2)c([N+](=O)[O-])c1 | -1.0 | -14.0 | -12.0 | 38.4* | -11.0 | -10.0
CCOC(=O)Cc1nc(-c2cccc(C(F)(F)F)c2)no1 | -4.0 | 0.0 | -3.0 | 10.7 | -4.0 | -1.0
CC(C)(C)c1nnc2cccc(Cl)n12 | -2.0 | -5.0 | -2.0 | -6.9 | -4.0 | -2.0
O=C(CN1CCCCCC1)NCc1ccccc1 | 0.0 | 3.0 | 3.0 | -7.6 | 6.0 | 1.0
SMILES | Bcl-W Bim block | Bfl-1 Bim block | Bim-Bcl-B | MDM2 E3 inh | Bim-Bcl-2 | Bim-Bcl-XL | others
Cc1nnc(Sc2cc(NCCCO)c([N+](=O)[O-])c3nonc23)s1 | 5.0 | 29.0 | 5.0 | 4.0 | 6.0 | 1.0
CC1(C)SC(=S)N(NC(=O)Nc2ccccc2)C1N(O)C(=O)Nc1cccc2ccccc12 (configuration not stated) | 37.0 | 48.0* | 32.0 | -3.0 | 38.0 | 45.0*
Cc1ccc(NC(=O)Cn2cc(C(F)(F)F)cc(Cl)c2=O)cc1Cl | 0.0 | -5.0 | -3.0 | -4.9 | 1.0 | -3.0
Cc1nnc(Sc2cc(NCCO)c([N+](=O)[O-])c3nonc23)s1 | 14.0 | 55.0* | 0.0 | -1.8 | 12.0 | 3.0 | Bim-Bcl-XL DR=8.4
Cc1ccc(NC(=O)C(=O)C2C(=O)Nc3ccccc32)cc1 (configuration not stated) | . | . | . | -15.9 | . | .
Cc1ccc(C)n1-c1ccc(N2CCOCC2)c([N+](=O)[O-])c1 | . | . | . | -17.2 | . | .
O=C(CC(=O)NC1CCCCC1)N/N=C/c1ccccc1F | 1.0 | -4.0 | -4.0 | -72.6 | 0.0 | -3.0
CCCCCCc1cc2cc(C(=O)Nc3ccccc3)c(=O)oc2cc1O | 14.0 | 36.0 | 50.0* | -19.7 | 45.0* | 15.0
COc1cc(CNc2ccc(N3CCCC3)cc2)ccc1OCc1ccccc1 | 32.0 | 47.0* | 0.0 | -15.2 | 24.0 | 3.0
CC(=O)Nc1ccc(S(=O)(=O)N(C)CC(=O)OCC(=O)N2CCc3ccccc32)cc1 | 1.0 | -10.0 | -5.0 | 47.4* | -7.0 | -3.0
Cc1ccc(Cl)cc1NC(=S)NCc1cccn1C | -2.0 | 0.0 | -3.0 | -2.3 | 0.0 | -5.0
CC(NC(=O)Cn1ncc(Cl)c(Cl)c1=O)C12CC3CC(CC(C3)C1)C2 (configuration not stated) | -3.0 | -1.0 | -5.0 | 99.1* | -4.0 | -3.0
CCN=c1scc(C)n1/N=C/c1ccc(O)c(O)c1O | 21.0 | 51.0* | -2.0 | 8.1 | 19.0 | 8.0
CC(=O)Nc1ccc(-n2cc(-c3ccccc3)[nH]c2=S)cc1 | -1.0 | 27.0 | -37.0 | -0.8 | -1.0 | -5.0 | Bim-Bcl-XL DR=-10.4
CCOc1ccc(NC(=O)N2CCC(c3nc4ccccc4[nH]3)CC2)cc1 | 0.0 | 0.0 | -3.0 | -14.1 | -2.0 | -3.0
CCN1/C(=C/c2ccc3cc(C)ccc3[n+]2CC)Sc2ccccc21 | 5.0 | 14.0 | -22.0 | -59.6 | 15.0 | 13.0
C1=CC2c3ccccc3NC(c3ccncc3)C2C1 (configuration not stated) | 14.0 | 55.0* | 9.0 | -15.9 | 18.0 | 8.0
O=C(CN1CCCCC1)NC(=O)NCc1ccccc1 | -2.0 | 0.0 | -3.0 | 37.5* | 1.0 | -6.0
